ARFGAP1 inhibitor = inhibitors of rat ARFGAP1; Q62848; Arfgap1-stimulated ARF1 GTP hydrolysis, GDP FP detection; inhibition, % at 16.5 µM; 360,000 tested, 0.26% active; AID 651572;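 active means inhibition above a per-plate limit, mean inhibition of low control wells plus 3 SD, cut at about 25% in these data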
Target sequence (Q62848 1-136 limits assumed): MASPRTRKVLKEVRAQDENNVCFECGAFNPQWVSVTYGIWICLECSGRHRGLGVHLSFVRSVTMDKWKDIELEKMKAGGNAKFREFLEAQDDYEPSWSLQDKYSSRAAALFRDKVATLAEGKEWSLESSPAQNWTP
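System: truncated rat Arfgap1 GAP domain / Benchmarks: high control wells lacking Arfgap1, low control full reaction with DMSO / Times: compound-enzyme preincubation 20 min, reaction 120 min, detection 60 min, 25 °C / Repeats: one replicate per compound / Also added: human ARF1(Δ1-17)-GTP substrate / Measured by: Tracer-displacement fluorescence polarization with EDTA stop, 620/688 nm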
ASAP1 GAP inh = ASAP1 ArfGAP inhibition | ASAP1-stimulated ARF1 GTP hydrolysis, GDP FP detection | inhibition, % at 16.5 µM | 360,000 tested, 0.19% active | AID 624377; in the data active means inhibition above about 25%
Target sequence (Q9ULH1 325-724 limits assumed): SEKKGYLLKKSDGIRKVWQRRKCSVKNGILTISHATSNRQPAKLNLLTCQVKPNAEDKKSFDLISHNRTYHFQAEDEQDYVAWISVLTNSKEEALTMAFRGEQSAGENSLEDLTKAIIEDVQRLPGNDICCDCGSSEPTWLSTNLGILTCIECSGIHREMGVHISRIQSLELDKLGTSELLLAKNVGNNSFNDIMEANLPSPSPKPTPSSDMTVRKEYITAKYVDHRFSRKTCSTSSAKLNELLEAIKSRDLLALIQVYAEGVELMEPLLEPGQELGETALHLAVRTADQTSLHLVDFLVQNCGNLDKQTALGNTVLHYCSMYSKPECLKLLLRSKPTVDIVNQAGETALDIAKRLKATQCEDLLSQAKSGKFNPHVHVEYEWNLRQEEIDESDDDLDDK
SKKanGAS inh = SKKanGAS growth inhibition. AID 1662. inhibition, % at 7.5 µM. 300,000 tested, 1.3% active. S. pyogenes SKKanGAS, kanamycin growth, BacTiter-Glo, 6 h;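 active means mean replicate score, as percent of positive control median, at least 50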;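 further: strain carries kanamycin resistance gene driven by streptokinase promoter and grows in 40 µg/ml kanamycin; loss of luminescence reflects streptokinase promoter inhibition or plain growth inhibition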
sPLA2-III inh = Blocks human group III sPLA2 activity | Q9NZ20 | 370,000 tested, 0.56% active | QFRET BODIPY PC-A2 liposome hydrolysis, fluorescence | inhibition, % at 12.2 µM;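 active means inhibition above mean plus 3 SD of compounds lying within the high and low control bounds, cut at about 19% in these data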
Calb FLC = affects C. albicans growth with fluconazole; 300,000 tested, 0.57% active; growth inhibition, % (no concentration beside the values); C. albicans CaCi-2 + fluconazole, Alamar Blue growth, 48 h;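 active means growth inhibition above about 58% in most replicates, limit read from the data, passing the limit was not always enough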;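 further: all wells also contain fluconazole at 8 µg/ml as a sub-toxic cotreatment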
A number is an active result; n = inactive; x = no result shown. Compounds with a hit are over-represented: about 2.3% of the library has one in this group of screens.

SMILES	ARFGAP1 inhibitor	ASAP1 GAP inh	SKKanGAS inh	sPLA2-III inh	Calb FLC
O=C(N[C@@H](Cc1cccnc1)C(=O)N1CCC[C@H]1C(=O)NCc1ccccc1)c1ccc(Cl)cc1Cl	n	n	x	n	x
CN1CC2([N+](=O)[O-])CC=C(Oc3ccccc3)C([N+](=O)[O-])(C1)C2 (centres undefined)	n	n	n	n	n
O=C1c2ccccc2NC(c2cnc3ccccc3n2)N1O (centres undefined)	n	n	n	n	104.2
O=C(N/N=C/c1c(O)ccc2ccccc12)Nc1ccccc1	n	n	92.9	n	n
O=C(NC(=S)Nc1ccc(CN2CCCCC2)cc1)c1cccc(OCc2ccccc2)c1	n	n	n	n	n
Cc1nnc2n(-c3ccccc3)c(=O)c3c4c(sc3n12)COC(C(C)C)C4 (centres undefined)	n	n	n	n	n
OCCNc1nc(Nc2ccc(Br)cc2)nc2ccccc12	n	26	n	n	n
COC(=O)c1ccc(-n2c(C)cc(C(=O)CCl)c2C)cc1	n	n	n	n	n
c1ccc(COc2ncnc3c2ncn3CCCNCC(c2ccccc2)c2ccccc2)cc1	n	n	x	n	x
Cc1cc(O)c(C(C)C)cc1N=Cc1cc([N+](=O)[O-])ccc1O	n	n	n	n	n
CC(OC(=O)c1ccc(NC(=O)CC#N)cc1)C(=O)NC(=O)NC1CCCCC1 (centres undefined)	n	n	59	n	n
COC(=O)[C@]12C[C@H](CC(=O)NCc3cccc4ccccc34)C(=O)N(Cc3ccc4c(c3)OCO4)C1=C[C@H](COCc1ccccc1)O[C@@H]2C	n	n	x	n	x
CCCCn1c(O)c(N=NC(=O)c2ccccc2NS(=O)(=O)c2cccs2)c2ccccc21	n	n	71	n	n
Cc1ccc(/C=N/NC(=O)c2c(C)nc3ccc(Cl)cn23)cc1	n	n	x	n	x
COC(C(=O)Nc1ccnn1C1CCN(Cc2nccs2)CC1)c1ccccc1 (centres undefined)	n	n	51	n	n
COC(=O)[C@@]12CCCN1[C@H](c1ccc(-c3cccc(Cl)c3)c(OC)c1)[C@H]1C(=O)N(C)C(=O)[C@H]12	n	n	66	n	n
CCCCn1c(NS(=O)(=O)c2ccccc2)c(S(=O)(=O)c2ccc(C)cc2)c2nc3ccccc3nc21	n	n	73	27	n
CCCCc1ccc(-c2csc(/C(C#N)=C\c3ccc(C)o3)n2)cc1	n	n	n	n	n
COc1ccc(NC(C)C(=O)N/N=C/c2c(O)ccc3ccccc23)cc1 (centres undefined)	n	n	96.8	n	n
Cc1cc(C)c2nc(SCc3ccc([N+](=O)[O-])cc3)nc(C)c2c1	n	n	n	n	n
CN1CCN(CC(=O)N2CCn3c4c(c5cc(C6CCCCC6)ccc53)CCCC42)CC1 (centres undefined)	x	x	x	x	110.6
NC(=S)N/N=C1\CC(c2ccc3c(c2)OCCCO3)Oc2ccc(F)cc21 (centres undefined)	n	n	n	n	n
Cc1cc(NCc2ccccn2)n2nc(C)c(-c3ccc(Cl)cc3)c2n1	n	n	81	n	n
COC(=O)C1CN(Cc2ccc(F)cc2)CCS(=O)(=O)N1Cc1ccc(C(F)(F)F)cc1 (centres undefined)	x	x	x	n	x
CCOc1cc(/C=C(\C#N)C(=O)NCC2CCCO2)ccc1OCC(N)=O (centres undefined)	n	n	n	n	105.1
SMILES	ARFGAP1 inhibitor	ASAP1 GAP inh	SKKanGAS inh	sPLA2-III inh	Calb FLC
CCCc1ccc(C(=O)NNc2cccc(C)c2)cc1	n	n	n	n	97
Cc1ccc2c(C)c(C(=O)Nc3ccc(S(=O)(=O)Nc4onc(C)c4C)cc3)oc2c1	n	n	65	n	n
S=C(NCCN1CCOCC1)NC1CCCC1	n	n	n	n	51.0
N#C/C(=N/Nc1ccc(OC(F)(F)F)cc1)C(N)=S	n	n	114.9	n	81.2
COC(=O)C1CN(C(=O)OC(C)(C)C)C2=C1C(=O)CC(C)(C(=O)OC(C)(C)C)C2 (centres undefined)	x	x	x	n	x
COC(=O)C(C(=O)OC)[C@H]1C=C[C@@H](C(=O)NS(=O)(=O)c2ccc(C)cc2)N(C(C)=O)C1	x	x	x	n	x
CC(=O)N1CCCN(S(=O)(=O)c2ccc3c(c2)oc(=O)n3C)CC1	x	x	x	n	x
O=C(NCCCc1ccccc1)Nc1cccc(Cl)c1	n	n	n	n	107
CCCc1nc(NC2CCCCC2)c(C#N)c2c1COC(C)(C)C2	n	n	60	n	n
CCn1c(O)c(/C=N/N=C/c2ccccc2)c2ccc(C3=NNC(=O)CC3)cc21	n	n	52	n	n
CCOC(=O)N1CCN(C(=O)c2cc3n(n2)C(C(F)(F)F)CC(c2ccc4c(c2)OCO4)N3)CC1 (centres undefined)	n	n	54	n	n
COc1ccc(C)cc1NC(=S)NNC(=O)c1c(Br)cnn1C	n	n	n	n	72
COC(=O)C1=C(C)N(Cc2cccc(C(F)(F)F)c2)C(=NCC2CC2)NC1c1ccccc1 (centres undefined)	n	n	x	n	x
CN(C)CC(O)COc1cc2ccccc2cc1C(=O)N1CCCCC1 (centres undefined)	n	n	n	n	102.7
CCCCOc1ccc(C(=O)NNC(=S)NC(=O)CC)cc1	x	x	97	x	87
Cc1cc(C)c(-c2cc(NC(=O)COC(=O)c3ccc(C#N)cc3)n(-c3ccccc3)n2)cc1C	n	n	n	n	77
CCCC1CCC2(CC1)CCC2OC(=O)Nc1cccc(Cl)c1 (centres undefined)	x	x	x	n	x
COC(=O)c1cc(C(C)c2c[nH]c3ccccc23)n2ccccc12 (centres undefined)	x	x	x	n	x
O=S(=O)(Nc1ccc(N=Nc2ccccc2)cc1)c1ccccc1	n	n	n	n	n
COC(=O)[C@]12C[C@H](CC(=O)NCc3ccccc3)C(=O)N(Cc3ccc(Cl)cc3Cl)C1=C[C@H](COCc1ccccc1)O[C@@H]2C	x	x	x	n	x
O=C(NC(=S)Nc1cc([N+](=O)[O-])ccc1O)c1ccc2c(c1)OCO2	n	n	79	n	n
CC(C)c1ccc(N2C(=O)/C(=C/N(C)C)SC2=S)cc1	n	n	86	n	n
COCCN1Cc2cc(C(=O)OC)c3c(c2C1=O)c1cc(OC)ccc1n3S(=O)(=O)c1ccc(F)cc1	n	n	x	n	x
Cc1ccc(NC(=S)NC2CCSc3ccccc32)cc1C (centres undefined)	n	n	60.9	n	n
CCN(CC(=O)Nc1ccc(OC)cc1)CC(=O)Nc1ccc(Br)cc1F	n	n	n	n	n
CC(NC(=O)OCc1ccccc1)C(=O)Oc1cc2oc(=O)cc(-c3ccccc3)c2cc1Cl (centres undefined)	n	n	n	n	82
O=C(Nc1nc(=S)ss1)c1ccc(Cl)cc1Cl	n	n	52.2	n	n
COc1ccc(NC(=O)c2ccc(COCC(F)(F)F)cc2)cc1OC	n	n	n	n	n
CCn1c(Sc2nc(C)nc3scc(-c4cccs4)c23)n[nH]c1=O	n	n	n	n	95
Cc1cccnc1C(NC(=O)C1CCN(Cc2cn(C)c3ccccc23)CC1)c1ccc(Cl)cc1 (centres undefined)	n	n	x	n	x

High-throughput results as filed in PubChem.
